Here are results for 18 compounds from ChEMBL document CHEMBL4627249, “New modification strategy of matrine as Hsp90 inhibitors based on its specific L conformation for cancer treatment” (Bioorg Med Chem, 2020).

Structures are written as SMILES. Active and inactive are the calls of the source. No cut-off for these calls is given here.

For one assay, the system named is HeLa. Kind of assay: Antiproliferative activity against human HeLa cells assessed as reduction in cell viability after 48 hrs by MTT assay. The class given is functional, cell-based. Put shortly:
(§1)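 HepG2 or HeLa cells in DMEM with 10% FBS and 1% penicillin-streptomycin were preincubated 24 h (37 °C, 5% CO2). They were then exposed for 48 h to 1, 5, 10, 20, 50 and 100 µM, diluted in medium from DMSO stocks. MTT (5 mg/mL, 20 µL) was added for 4 h, formazan dissolved in DMSO, and A490 read. Each concentration was run in triplicate. IC50 is the mean from dose-response curves of at least three independent experiments; cisplatin was the positive control.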
On the technique in general: Tetrazolium dyes change colour on reduction, which living cells bring about.

The subject of another assay is HepG2. Description: Antiproliferative activity against human HepG2 cells assessed as reduction in cell viability after 48 hrs by MTT assay. Particulars: HepG2, 48 h. The assay is classed as functional, cell-based. Put shortly:
as §1

The next assay has as its system MDA-MB-231. Kind of assay: Antiproliferative activity against human MDA-MB-231 cells assessed as reduction in cell viability after 48 hrs by MTT assay. The assay is classed as functional, cell-based. Particulars: MDA-MB-231, 48 h.
In assay [1] the target is Heat shock protein HSP90 (Homo sapiens) (UniProt P07900+P08238).

Take `Clc1ccc(/N=C2\CCC[C@@H]3[C@H]4CCCN5CCC[C@@H](CN23)[C@@H]45)cc1`: the half-inhibitory concentration (IC50) is greater than 100 µM in the assay with HeLa, greater than 100 µM with HepG2 and 73.4 µM in the assay with MDA-MB-231. Further, the deltaTm entry in assay [1] is “inactive”.

On to `c1ccc(-c2ccc(/N=C3\CCC[C@@H]4[C@H]5CCCN6CCC[C@@H](CN34)[C@@H]56)cc2)cc1`, for which the IC50 with HeLa was found to be 23.7 µM; with HepG2 it was 11 µM; in the assay with MDA-MB-231, 24.6 µM. Further, in assay [1], the ΔTm is -4.91 °C.

For the compound `COc1ccc2nc3c(c(N)c2c1)CC[C@@H]1[C@H]2CCCN4CCC[C@@H](CN31)[C@@H]24`, the IC50 with HeLa was 18 µM; with HepG2, 10.9 µM; in the assay with MDA-MB-231 it was 21.2 µM. Also, in assay [1], the ΔTm is -5.48 °C.

With `Nc1c2c(nc3ccc(Br)cc13)N1C[C@@H]3CCCN4CCC[C@@H]([C@H]34)[C@H]1CC2`, the concentration for half-maximal inhibition (IC50) in the assay on HeLa worked out at 6.9 µM; in the assay on HepG2, 9.7 µM; with MDA-MB-231, 9.7 µM. Moreover, in assay [1], the thermal shift (ΔTm) was -7.58 °C.

As to `c1ccc(Oc2ccc(/N=C3\CCC[C@@H]4[C@H]5CCCN6CCC[C@@H](CN34)[C@@H]56)cc2)cc1`, the results for the IC50 in the assay on HeLa, in the assay on HepG2 and with MDA-MB-231 were 33.7 µM, 51.3 µM and 55.2 µM, respectively. In assay [1], the shift in melting temperature (ΔTm) was -1.3 °C.

Regarding `Cc1c(/N=C2\CCC[C@@H]3[C@H]4CCCN5CCC[C@@H](CN23)[C@@H]45)cccc1[N+](=O)[O-]`, the results for the half-inhibitory concentration (IC50) in the assay on HeLa, in the assay with HepG2 and with MDA-MB-231 were greater than 100 µM, 86.1 µM and greater than 100 µM, respectively. The ΔTm in assay [1] was -1.06 °C.

On to `CC(C)c1ccc(/N=C2\CCC[C@@H]3[C@H]4CCCN5CCC[C@@H](CN23)[C@@H]45)cc1`, for which the IC50 in the assay with HeLa stood at 93.3 µM; in the assay with HepG2, 96.6 µM; in the assay with MDA-MB-231, 77.5 µM. In assay [1], the ΔTm is -1.24 °C.

`O=C1CCCC[C@@H]2[C@H]3CCCN4CCC[C@@H](CN12)[C@@H]34`: the IC50 with HeLa, with HepG2 and with MDA-MB-231 was greater than 100 µM throughout.

`Nc1c2c(nc3ccccc13)N1C[C@@H]3CCCN4CCC[C@@H]([C@H]34)[C@H]1CC2`: the results for the IC50 with HeLa, with HepG2 and with MDA-MB-231 were 23.3 µM, 14.3 µM and 22.2 µM, respectively. In addition, the ΔTm in assay [1] is -3.12 °C.

With `CCOc1ccc(/N=C2\CCC[C@@H]3[C@H]4CCCN5CCC[C@@H](CN23)[C@@H]45)cc1`, the figures for the half-inhibitory concentration (IC50) with HeLa, with HepG2 and with MDA-MB-231 were greater than 100 µM, 97.5 µM and greater than 100 µM, respectively. Besides, the ΔTm in assay [1] amounted to 0 °C.

Consider `Nc1c2c(nc3ccc(F)cc13)N1C[C@@H]3CCCN4CCC[C@@H]([C@H]34)[C@H]1CC2`, for which the IC50 is 18.8 µM with HeLa, 13.1 µM in the assay on HepG2 and 37.3 µM in the assay with MDA-MB-231. In addition, in assay [1], the ΔTm is -2.3 °C.

As for `c1ccc(/N=C2\CCC[C@@H]3[C@H]4CCCN5CCC[C@@H](CN23)[C@@H]45)cc1`, the IC50 in the assay on HeLa, in the assay on HepG2 and with MDA-MB-231 was greater than 100 µM throughout. The thermal shift (ΔTm) in assay [1] is -0.57 °C.

On to `O=C1C[C@@H]2[C@H]3CCCN4CCC[C@@H](CN12)[C@@H]34`, for which the IC50 with HeLa, in the assay on HepG2 and with MDA-MB-231 was greater than 100 µM in each case. Also, the shift in melting temperature (ΔTm) in assay [1] was found to be 0.44 °C.

Take `Cc1ccc2nc3c(c(N)c2c1)CC[C@@H]1[C@H]2CCCN4CCC[C@@H](CN31)[C@@H]24`: the 50% inhibitory concentration (IC50) with HeLa is 13.4 µM; in the assay on HepG2, 9.2 µM; in the assay on MDA-MB-231 it was 16.9 µM. In addition, the shift in melting temperature (ΔTm) in assay [1] was -4.27 °C.

For the compound `O=C1CCC[C@@H]2[C@H]3CCCN4CCC[C@@H](CN12)[C@@H]34` [MATRINE], the IC50 came to 4330 µM in the assay with HeLa, 4510 µM in the assay with HepG2 and 5370 µM with MDA-MB-231. Besides, the ΔTm in assay [1] was 0.04 °C.

On to `Nc1c2c(nc3ccc([N+](=O)[O-])cc13)N1C[C@@H]3CCCN4CCC[C@@H]([C@H]34)[C@H]1CC2`, for which the IC50 with HeLa is 69.2 µM; with HepG2 it was 35.1 µM; with MDA-MB-231 it was 24.4 µM. The ΔTm in assay [1] was -0.24 °C.

For `Nc1c2c(nc3ccc(Cl)cc13)N1C[C@@H]3CCCN4CCC[C@@H]([C@H]34)[C@H]1CC2`, the values for the IC50 in the assay with HeLa, with HepG2 and with MDA-MB-231 were 8.9 µM, 6.4 µM and 14.3 µM, respectively. Further, the ΔTm in assay [1] was -6.58 °C.

Consider `N#Cc1ccccc1/N=C1\CCC[C@@H]2[C@H]3CCCN4CCC[C@@H](CN12)[C@@H]34`, for which the IC50 in the assay with HeLa, with HepG2 and in the assay on MDA-MB-231 was greater than 100 µM each time. Besides, the thermal shift (ΔTm) in assay [1] is -1.44 °C.

For orientation: IC50 means the point on the concentration scale where inhibition reaches its midpoint. What is called ΔTm is the change in melting temperature against a reference sample.
